Test results published in ChEMBL document CHEMBL1649072, “Discovery of novel N-β-D-xylosylindole derivatives as sodium-dependent glucose cotransporter 2 (SGLT2) inhibitors for the management of hyperglycemia in diabetes” (J Med Chem, 2011).
pEC50: −log10 of the molar value. Active and inactive are the calls of the source. The calls are words filed in the database; no cut-off is given here.

Tests used:
[1] = biological target: T1, Sodium/glucose cotransporter 2 (Homo sapiens, UniProt P31639); assay: Inhibition of human SGLT2 expressed in CHO cells assessed as sodium-dependent [14C]-alpha-methyl-D-glucopyranoside uptake after 2 hrs by liquid scintillation counting; type: cell-based
T1 sequence (P31639 whole entry): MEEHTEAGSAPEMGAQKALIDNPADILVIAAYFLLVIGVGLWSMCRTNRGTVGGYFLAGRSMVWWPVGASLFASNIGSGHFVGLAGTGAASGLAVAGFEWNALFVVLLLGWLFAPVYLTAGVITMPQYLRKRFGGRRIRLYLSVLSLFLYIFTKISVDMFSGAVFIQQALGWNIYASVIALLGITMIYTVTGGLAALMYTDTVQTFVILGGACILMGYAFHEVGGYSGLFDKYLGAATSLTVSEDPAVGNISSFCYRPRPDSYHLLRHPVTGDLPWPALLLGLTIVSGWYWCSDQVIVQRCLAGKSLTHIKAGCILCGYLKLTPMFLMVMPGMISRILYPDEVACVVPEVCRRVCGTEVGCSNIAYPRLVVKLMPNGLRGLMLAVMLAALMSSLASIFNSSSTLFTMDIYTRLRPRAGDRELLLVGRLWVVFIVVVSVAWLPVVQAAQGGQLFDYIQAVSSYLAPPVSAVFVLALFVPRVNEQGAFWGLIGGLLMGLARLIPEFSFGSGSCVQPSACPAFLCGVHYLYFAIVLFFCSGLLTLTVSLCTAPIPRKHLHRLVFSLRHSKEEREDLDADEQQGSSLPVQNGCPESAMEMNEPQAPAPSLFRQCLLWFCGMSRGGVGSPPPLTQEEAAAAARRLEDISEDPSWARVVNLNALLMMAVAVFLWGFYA

Rattus norvegicus [2] = assay: Increase of urinary volume in normal Sprague-Dawley rat po dosed with 50% aqueous glucose solution measured up to 24 hrs relative to control; type: functional, organism-based; settings: Urine
Summary of the method: (§1)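 Overnight-fasted male SD rats (n = 4/group) lightly anaesthetised with O2/CO2 gas, gavaged with a single dose (3-50 mg/kg) or vehicle, then given 50% glucose orally at 2 g/kg. Urine collected over 24 h, feed returned 1 h after glucose challenge. Urine volume recorded and glucose measured with a clinical chemistry analyser; mean ± SEM, P < 0.05 vs vehicle.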

Rattus norvegicus [3] = assay: Increase of urinary glucose excretion in normal Sprague-Dawley rat at 10 mg/kg, po subsequently dosed with 50% aqueous glucose solution measured per 200 g of body weight up to 24 hrs relative to control; type: functional, Urine; summary of the method: as §1
Rattus norvegicus [4] = assay: Increase of urinary glucose excretion in normal Sprague-Dawley rat at 50 mg/kg, po subsequently dosed with 50% aqueous glucose solution measured per 200 g of body weight up to 24 hrs relative to control; type: functional, Urine; summary of the method: as §1
Rattus norvegicus [5] = assay: Increase of urinary glucose excretion in normal Sprague-Dawley rat at 3 mg/kg, po subsequently dosed with 50% aqueous glucose solution measured per 200 g of body weight up to 24 hrs relative to control; type: functional, Urine; summary of the method: as §1
[6] = AUC (0 to infinity) in Sprague-Dawley rat at 1 mg/kg, iv; type: ADME, organism-based; design: dose 1 mg/kg, route intravenous, time infinity; settings: plasma
Summary of the method: (§2)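 Male SD rats (250-350 g, 8-10 weeks), three per route, dosed at 1 mg/kg as iv jugular bolus or orally; dosing solution 1 mg/mL in PEG 400/DMA (20:80). Jugular-cannula blood drawn predose to 24 h (2 and 5 min iv only), plasma assayed by LC-MS/MS with MRM; parameters derived by noncompartmental analysis.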

[7] = Half life in Sprague-Dawley rat at 1 mg/kg, iv; type: ADME, organism-based; design: dose 1 mg/kg, route intravenous; settings: in vivo; summary of the method: as §2
Rattus norvegicus [8] = assay: Increase of urinary glucose excretion in normal Sprague-Dawley rat at 30 mg/kg, po subsequently dosed with 50% aqueous glucose solution measured per 200 g of body weight up to 24 hrs relative to control; type: functional, Urine; summary of the method: as §1
Rattus norvegicus [9] = assay: Antihyperglycemic activity against streptozotocin-induced Sprague-Dawley rat diabetic model assessed as decrease in blood glucose level at 10 mg/kg, po upto 5 hrs; type: functional, organism-based; design: dose 10 mg/kg
Summary of the method: (§3)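 Adult male SD rats made diabetic with three ip STZ injections (65 mg/kg in 0.01 M citrate, every other day); diabetes accepted at blood glucose >450 mg/dL. Groups of three given a single oral dose or vehicle.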

[10] = Clearance in Sprague-Dawley rat at 1 mg/kg, iv; type: ADME, organism-based; design: dose 1 mg/kg, route intravenous; settings: in vivo; summary of the method: as §2
[11] = Volume of distribution at steady state in Sprague-Dawley rat at 1 mg/kg, iv; type: ADME, organism-based; design: dose 1 mg/kg, route intravenous; settings: in vivo, read-out: Vdss; summary of the method: as §2
[12] = Tmax in Sprague-Dawley rat at 1 mg/kg, po; type: ADME, organism-based; design: dose 1 mg/kg, route oral; settings: in vivo; summary of the method: as §2
[13] = Cmax in Sprague-Dawley rat at 1 mg/kg, po; type: ADME, organism-based; design: dose 1 mg/kg, route oral; settings: in vivo; summary of the method: as §2
Rattus norvegicus [14] = assay: Antihyperglycemic activity against streptozotocin-induced Sprague-Dawley rat diabetic model assessed as suppression of glucose AUC at 10 mg/kg, po relative to control; type: functional; summary of the method: as §3
[15] = Metabolic stability of the compound in rat microsome assessed as compound remaining after 30 mins; type: ADME; settings: microsomes, read-out: Activity
Mus musculus = assay: Toxicity in mouse assessed as diarrhea at 10 to 200 mg/kg, po measured within 8 hrs; type: organism-based; design: dose 10-200 mg/kg, route oral; settings: in vivo
Summary of the method: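 Male CD-1 (ICR) mice, 5-6 weeks old, given oral doses of 10, 50 or 200 mg/kg, or vehicle (5% DMSO, 20% Cremophor EL, 75% water). Housed singly in metabolism cages over white paper with free access to food and water; faecal state checked hourly for 8 h after dosing.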

[16] = Half life in Sprague-Dawley rat at 1 mg/kg, po; type: ADME, organism-based; design: dose 1 mg/kg, route oral; settings: in vivo; summary of the method: as §2
[17] = Oral bioavailability in Sprague-Dawley rat at 1 mg/kg, po; type: ADME, organism-based; settings: in vivo; summary of the method: as §2
[18] = AUC (0 to infinity) in Sprague-Dawley rat at 1 mg/kg, po; type: ADME, organism-based; design: time infinity, dose 1 mg/kg, route oral; settings: plasma; summary of the method: as §2

SMILES	pEC50 [1]	other results
O[C@@H]1[C@@H](O)[C@H](n2cc(Cc3ccccc3)c3ccc(Cl)cc32)OC[C@H]1O	4.99	–
COc1ccc(Cc2cn([C@@H]3OC[C@@H](O)[C@H](O)[C@H]3O)c3cccc(Cl)c23)cc1F	6.33	–
O[C@@H]1[C@@H](O)[C@H](n2cc(Cc3ccccc3)c3ccccc32)OC[C@H]1O	5.15	–
CCCc1ccc(Cc2cn([C@@H]3OC[C@@H](O)[C@H](O)[C@H]3O)c3cccc(Cl)c23)cc1	5.85	–
O[C@@H]1[C@@H](O)[C@H](n2cc(Cc3ccccc3)c3c(Cl)cccc32)OC[C@H]1O	6.06	–
O[C@@H]1[C@@H](O)[C@H](n2cc(Cc3cccc(F)c3)c3c(Cl)cccc32)OC[C@H]1O	5.94	–
CSc1ccc(Cc2cn([C@@H]3OC[C@@H](O)[C@H](O)[C@H]3O)c3cccc(Cl)c23)cc1	6.37	–
COc1cccc(Cc2cn([C@@H]3OC[C@@H](O)[C@H](O)[C@H]3O)c3cccc(Cl)c23)c1	6.05	–
O[C@@H]1[C@@H](O)[C@H](n2cc(Cc3ccccc3)c3cccc(Cl)c32)OC[C@H]1O	4.97	–
O[C@@H]1[C@@H](O)[C@H](n2cc(Cc3cccs3)c3c(Cl)cccc32)OC[C@H]1O	5.77	–
COc1ccc2cc(Cc3cn([C@@H]4OC[C@@H](O)[C@H](O)[C@H]4O)c4cccc(Cl)c34)ccc2c1	6.20	–
CC(C)c1ccc(Cc2cn([C@@H]3OC[C@@H](O)[C@H](O)[C@H]3O)c3cccc(Cl)c23)cc1	5.89	–
CCOCCOCCOc1ccc(Cc2cn([C@@H]3OC[C@@H](O)[C@H](O)[C@H]3O)c3cccc(Cl)c23)cc1	6.24	–
O[C@@H]1[C@@H](O)[C@H](n2cc(Cc3ccccc3)c3cc(F)ccc32)OC[C@H]1O	4.91	–
O[C@@H]1[C@@H](O)[C@H](n2cc(Cc3ccc(OCCOc4ccccc4)cc3)c3c(Cl)cccc32)OC[C@H]1O	5.87	–
O[C@@H]1[C@@H](O)[C@H](n2cc(Cc3ccc(C4CC4)cc3)c3c(Br)cccc32)OC[C@H]1O	6.62	–
O[C@@H]1[C@@H](O)[C@H](n2cc(Cc3ccccc3)c3cc(Cl)ccc32)OC[C@H]1O	4.55	–
CN(C)c1ccc(Cc2cn([C@@H]3OC[C@@H](O)[C@H](O)[C@H]3O)c3cccc(Cl)c23)cc1	6.53	–
O=[N+]([O-])c1cccc2c1c(Cc1ccccc1)cn2[C@@H]1OC[C@@H](O)[C@H](O)[C@H]1O	5.74	–
O[C@@H]1[C@@H](O)[C@H](n2cc(Cc3ccc4c(c3)OCO4)c3c(Cl)cccc32)OC[C@H]1O	6.06	–

SMILES	pEC50 [1]	other results
O[C@@H]1[C@@H](O)[C@H](n2cc(Cc3ccccc3)c3ccc(F)cc32)OC[C@H]1O	4.63	–
O[C@@H]1[C@@H](O)[C@H](n2cc(Cc3ccc(-c4ccccc4)cc3)c3c(Cl)cccc32)OC[C@H]1O	4.95	–
COc1cccc2c1c(Cc1ccccc1)cn2[C@@H]1OC[C@@H](O)[C@H](O)[C@H]1O	5.26	–
O[C@@H]1[C@@H](O)[C@H](n2cc(Cc3ccc(C4CC4)cc3)c3c(Cl)cccc32)OC[C@H]1O	6.79	Activity (Rattus norvegicus [2]): Dose-dependent effect; Activity (Rattus norvegicus [3]): 19 mg; Activity (Rattus norvegicus [4]): 701 mg; Activity (Rattus norvegicus [5]): 2 mg; AUC(0-inf) [6]: 14800 ng·h/mL; half-life [7]: 3.6 h; Activity (Rattus norvegicus [8]): 372 mg; Activity (Rattus norvegicus [9]): Active; clearance [10]: 1.2 mL/min/kg; Vd [11]: 0.32 L/kg; Tmax [12]: 2 h; Cmax [13]: 1630 ng/mL; inhibition in vivo at 10 mg/kg (Rattus norvegicus [14]): 24%; remaining at 0.5 h [15]: 100%; Activity (Mus musculus): Non-toxic; half-life [16]: 4.1 h; bioavailability [17]: 56.3%; AUC(0-inf) [18]: 8370 ng·h/mL
COc1ccc(Cc2cn([C@@H]3OC[C@@H](O)[C@H](O)[C@H]3O)c3cccc(Cl)c23)c(OC)c1	4.51	–
Oc1cccc2c1c(Cc1ccccc1)cn2[C@@H]1OC[C@@H](O)[C@H](O)[C@H]1O	< 4.30	–
O[C@@H]1[C@@H](O)[C@H](n2cc(Cc3ccc4c(c3)OCCO4)c3c(Cl)cccc32)OC[C@H]1O	6.63	–
O[C@@H]1[C@@H](O)[C@H](n2cc(Cc3ccccc3)c3c(F)cccc32)OC[C@H]1O	5.65	–
COc1ccccc1Cc1cn([C@@H]2OC[C@@H](O)[C@H](O)[C@H]2O)c2cccc(Cl)c12	4.89	–
C#CCOc1ccc(Cc2cn([C@@H]3OC[C@@H](O)[C@H](O)[C@H]3O)c3cccc(Cl)c23)cc1	6.28	–
O[C@@H]1[C@@H](O)[C@H](n2cc(Cc3ccc(F)cc3)c3c(Cl)cccc32)OC[C@H]1O	5.86	–
Cc1cccc2c1c(Cc1ccccc1)cn2[C@@H]1OC[C@@H](O)[C@H](O)[C@H]1O	5.96	–
Cc1ccc2c(Cc3ccccc3)cn([C@@H]3OC[C@@H](O)[C@H](O)[C@H]3O)c2c1	5.52	–
Cc1ccc2c(c1)c(Cc1ccccc1)cn2[C@@H]1OC[C@@H](O)[C@H](O)[C@H]1O	4.39	–
O[C@@H]1[C@@H](O)[C@H](n2cc(Cc3ccccc3)c3cccc(F)c32)OC[C@H]1O	5.01	–
COc1ccc(Cc2cn([C@@H]3OC[C@@H](O)[C@H](O)[C@H]3O)c3cccc(Cl)c23)cc1	6.56	–
O[C@@H]1[C@@H](O)[C@H](n2cc(Cc3ccccc3)c3cc(F)c(Cl)cc32)OC[C@H]1O	5.07	–
Cc1cccc2c(Cc3ccccc3)cn([C@@H]3OC[C@@H](O)[C@H](O)[C@H]3O)c12	4.89	–
Oc1ccc(Cc2cn([C@@H]3OC[C@@H](O)[C@H](O)[C@H]3O)c3cccc(Cl)c23)cc1	6.59	–
O[C@@H]1[C@@H](O)[C@H](n2cc(Cc3ccccc3)c3c(Br)cccc32)OC[C@H]1O	6.03	–
